Legend:
[1] = test system: LN-229; assay: Cytotoxicity against human LN229 cells assessed as cell viability at 1 ug/ml incubated for 72 hrs by Guava ViaCount reagent based flow cytometry; type: functional; conditions: LN-229, 72 h, read-out: Activity
In short: (§1)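 Cells kept as semi-confluent monolayers in DMEM with 10% FBS, 50 U/ml penicillin and […], at 37 °C under 5% CO₂. Seeded at 2 × 10⁴ cells per well in 24-well plates. Compounds were made up as 10 mg/ml DMSO stocks, diluted into medium to a final 1 or 10 μg/ml, and left on the cells for 72 h.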

[2] = Solubility in water; type: physicochemical; conditions: buffer
[3] = test system: LN-229; assay: Cytotoxicity against human LN229 cells assessed as cell viability at 10 ug/ml incubated for 72 hrs by Guava ViaCount reagent based flow cytometry; type: functional; conditions: LN-229, 72 h, read-out: Activity; in short: as §1
[4] = Solubility in organic solvents; type: physicochemical

Row | SMILES | viability at 1 µg/mL [1] [%] | solubility [2] | viability at 10 µg/mL [3] [%] | solubility [4]
1 | CN1C(=O)C(=CNc2ccccc2)C(=O)N(C)C1=O | 95 | Insoluble | 96.1 | Insoluble
2 | CN1C(=O)/C(=C/Nc2cccc3ccccc23)C(=O)NC1=S | 90 |  | 78.3 | 
3 | O=C1NC(=S)NC(=O)C1=CNc1ccc2cc3ccccc3cc2c1 | 83.3 |  | 11 | 
4 | O=C1NC(=O)C(=CNc2cccc3c2C(=O)c2ccccc2C3=O)C(=O)N1 | 31.9 |  | 22.1 | 
5 | O=C1NC(=S)NC(=O)C1=CNc1ccc(-c2ccccc2)cc1 | 95.3 |  | 13.8 | 
6 | CN1C(=O)/C(=C/Nc2ccc3ccccc3c2)C(=O)NC1=S | 94.6 |  | 84.5 | 
7 | CN1C(=O)NC(=O)/C(=C\Nc2ccc3ccccc3c2)C1=O | 90 |  | 56 | 
8 | CN1C(=O)NC(=O)/C(=C/Nc2ccccc2)C1=O | 94.9 | Insoluble | 95 | Insoluble
9 | CN1C(=O)C(=CNc2ccc3c(c2)C(=O)c2ccccc2C3=O)C(=O)N(C)C1=O | 92.4 |  | 68.3 | 
10 | CN1C(=O)NC(=O)/C(=C\Nc2cccc3ccccc23)C1=O | 89 |  | 94.5 | 
11 | O=C1NC(=S)NC(=O)C1=CNc1ccc2ccccc2c1 | 96.5 |  | 94.4 | 
12 | O=C1NC(=S)NC(=O)C1=CNc1cccc2c1C(=O)c1ccccc1C2=O | 65 |  | 48.6 | 
13 | CN1C(=O)NC(=O)/C(=C\Nc2ccc(-c3ccccc3)cc2)C1=O | 96.9 |  | 93.5 | 
14 | CN1C(=O)/C(=C\Nc2ccccc2)C(=O)NC1=S | 94.3 | Insoluble | 94.3 | Insoluble
15 | CN1C(=O)/C(=C/Nc2ccc3c(c2)C(=O)c2ccccc2C3=O)C(=O)NC1=S | 80.8 |  | 17.2 | 
16 | O=C1NC(=O)N(c2ccc([N+](=O)[O-])cc2)C(=O)/C1=C/Nc1cccc2c1C(=O)c1ccccc1C2=O | 75.8 |  | 10.4 | 
17 | O=C1NC(=O)N(c2ccccc2)C(=O)/C1=C/Nc1cccc2c1C(=O)c1ccccc1C2=O | 66.3 |  | 29.2 | 
18 | O=C1NC(=O)N(c2ccccc2)C(=O)/C1=C/Nc1ccc2c(c1)C(=O)c1ccccc1C2=O | 87.6 |  | 76.5 | 
19 | O=C1NC(=O)C(=CNc2ccc3c(c2)C(=O)c2ccccc2C3=O)C(=O)N1 | 82.9 |  | 17.2 | 

Row | SMILES | viability at 1 µg/mL [1] [%] | solubility [2] | viability at 10 µg/mL [3] [%] | solubility [4]
20 | CN1C(=O)NC(=O)/C(=C\Nc2ccc3cc4ccccc4cc3c2)C1=O | 60.3 |  | 9.4 | 
21 | CN1C(=O)/C(=C/Nc2ccc(-c3ccccc3)cc2)C(=O)NC1=S | 97 |  | 89.6 | 
22 | CN1C(=O)C(=CNc2ccc3cc4ccccc4cc3c2)C(=O)N(C)C1=O | 88.1 |  | 60.8 | 
23 | CN1C(=O)/C(=C/Nc2ccc3cc4ccccc4cc3c2)C(=O)NC1=S | 75 |  | 3.7 | 
24 | CN1C(=O)NC(=O)/C(=C\Nc2ccc3c(c2)C(=O)c2ccccc2C3=O)C1=O | 89.7 |  | 28.9 | 
25 | CN1C(=O)C(=CNc2ccc(-c3ccccc3)cc2)C(=O)N(C)C1=O | 94.8 |  | 94.6 | 
26 | CN1C(=O)C(=CNc2cccc3c2C(=O)c2ccccc2C3=O)C(=O)N(C)C1=O | 94.7 |  | 86.3 | 
27 | O=C1NC(=O)N(c2ccc([N+](=O)[O-])cc2)C(=O)/C1=C/Nc1ccc2c(c1)C(=O)c1ccccc1C2=O | 88.2 |  | 61.8 | 
28 | O=C1NC(=O)C(=CNc2ccccc2)C(=O)N1 | 96.2 | Insoluble | 96.1 | Insoluble
29 | O=C1NC(=O)C(=CNc2cccc3ccccc23)C(=O)N1 | 93.2 |  | 95.1 | 
30 | O=C1NC(=O)C(=CNc2ccc3ccccc3c2)C(=O)N1 | 92.4 |  | 82.4 | 
31 | CN1C(=O)C(=CNc2ccc3ccccc3c2)C(=O)N(C)C1=O | 90.5 |  | 86.6 | 
32 | O=C1NC(=S)NC(=O)C1=CNc1ccc2c(c1)C(=O)c1ccccc1C2=O | 87.4 |  | 12.3 | 
33 | CN1C(=O)/C(=C/Nc2cccc3c2C(=O)c2ccccc2C3=O)C(=O)NC1=S |  | Insoluble |  | Insoluble
34 | O=C1NC(=O)C(=CNc2ccc(-c3ccccc3)cc2)C(=O)N1 | 92.6 |  | 85.5 | 
35 | CN1C(=O)C(=CNc2cccc3ccccc23)C(=O)N(C)C1=O | 94.5 |  | 95.4 | 
36 | O=C1NC(=S)NC(=O)C1=CNc1ccccc1 | 96.5 | Insoluble | 95.3 | Insoluble
37 | CN1C(=O)NC(=O)/C(=C\Nc2cccc3c2C(=O)c2ccccc2C3=O)C1=O | 84.8 |  | 35.3 | 

— ChEMBL document CHEMBL4043206, “Anticancer potential of aminomethylidene-diazinanes I. Synthesis of arylaminomethylidene of diazinetriones and its cytotoxic effects tested in glioblastoma cells” (Bioorg Med Chem, 2017)
